Experimental data of several laboratories.
Protocols differ between the studies behind these lines.
RET: Proto-oncogene tyrosine-protein kinase receptor Ret (RET, Homo sapiens, UniProt P07949)
RET V804M: Proto-oncogene tyrosine-protein kinase receptor Ret (RET, Homo sapiens, UniProt P07949, V804M)
RET V804L: Proto-oncogene tyrosine-protein kinase receptor Ret (RET, Homo sapiens, UniProt P07949, V804L)
RET M918T: Proto-oncogene tyrosine-protein kinase receptor Ret (RET, Homo sapiens, UniProt P07949, M918T)

| Structure (SMILES) | target | assay | setting | remaining binding |
| --- | --- | --- | --- | --- |
| O=C(N[C@H]1CCCCC/C=C\C2C[C@@]2(C(=O)O)NC(=O)[C@@H]2C[C@@H](Oc3ccncc3)CN2C1=O)OC1CCCC1 (some centres unmarked) | RET | binding, competition with immobilised ligand | 1 µM | 94% |
| COc1cnc(Nc2cccc(S(N)(=O)=O)c2)nc1N1CCN(c2ccccc2)CC1 | RET V804M | binding, competition with immobilised ligand | 1 µM | 67% |
| CCS(=O)(=O)c1cc2cc(C[C@](O)(CC(C)(C)c3ccc(F)cc3C(N)=O)C(F)(F)F)[nH]c2cn1 | RET V804L | cell-free assay, competition with immobilised ligand | 1 µM | 100% |
| F[C@@H]1CCN(c2nccc(-c3cnn4ncccc34)n2)C1 | RET V804L | binding | 1 µM | 100% |
| COc1cc(-c2cn(C3CCc4c(F)cccc4N(CC(F)(F)F)C3=O)nn2)ccc1-n1cnc(C)c1 (centres unmarked) | RET M918T | cell-free assay, competition with immobilised ligand | 1 µM | 100% |
| CN(C)c1nccc(-c2cnn3ncccc23)n1 | RET V804M | binding | 1 µM | 100% |
| O=C(NCCCN1CCOCC1)c1ccc(Nc2ncc(Cl)c(-c3ccc(Cl)s3)n2)cc1 | RET V804M | binding, competition with immobilised ligand | 1 µM | 15% |
| CNC(=O)[C@@H]1CC[C@@H](n2c(-c3ccc4cnccc4c3)nc3ccc(C(=O)NCc4cccc(C(N)=O)c4)cc32)C1 | RET | binding, competition with immobilised ligand | 1 µM | 96% |
| FC(F)(F)Oc1cccc(-c2cnc3ccc(-c4ccncc4)nn23)c1 | RET | cell-free assay, competition with immobilised ligand | 5 µM | 86% |
| N#Cc1ccccc1CSc1nnc2c(n1)[nH]c1ccccc12 | RET | binding, competition with immobilised ligand | 10 µM | 89% |
| CCC(=O)N[C@H]1CC[C@@H](C(=O)N(C)c2ccc(-c3nc4ccccc4o3)cc2)C1 | RET V804M | cell-free assay, competition with immobilised ligand | 1 µM | 100% |
| Cc1cnc(Nc2ccc(C(=O)N3CCC(N4CCCC4)CC3)cc2)nc1-c1cc2ccccc2s1 | RET V804L | binding, competition with immobilised ligand | 1 µM | 11% |
| O=C(Nc1cnc(Oc2ccc(F)cc2)nc1)N1CCc2ncccc2[C@@H]1c1ccc(F)cc1 | RET M918T | cell-free assay, competition with immobilised ligand | 1 µM | 95% |
| CC1CCCN1c1nccc(-c2cnn3ncccc23)n1 (centres unmarked) | RET | binding | 1 µM | 100% |
| O=C(c1ccc(Nc2ncc(Cl)c(-c3ccc(Cl)s3)n2)cc1)N1CCC(N2CCCC2)CC1 | RET V804L | binding, competition with immobilised ligand | 1 µM | 10% |
| N[C@@H]1CCN(c2nccc(-c3cnn4ncccc34)n2)C1 | RET V804M | binding | 1 µM | 99% |
| O=C(N1CCS(=O)(=O)CC1)N1C[C@H](c2ccc(OC(F)(F)F)cc2)C[C@H](c2nc(C3CC3)no2)C1 | RET M918T | cell-free assay, competition with immobilised ligand | 1 µM | 92% |
| O=C(Nc1c[nH]nc1C(=O)NC1CCNCC1)c1cc(F)cc(F)c1 | RET V804L | binding, competition with immobilised ligand | 1 µM | 100% |
| Cc1cnn2ncc(-c3ccnc(N(C)C)n3)c2c1 | RET M918T | binding | 1 µM | 100% |
| CN1CCN(c2ccc(Nc3nccc(-c4cccc([N+](=O)[O-])c4)n3)cc2C(F)(F)F)CC1 | RET V804M | binding | 10 µM | 49% |
| Nc1cnc(N2CCc3cc(S(=O)(=O)Nc4c(F)cc(Cl)cc4F)cc(N4CCCC4=O)c32)nc1 | RET | cell-free assay, competition with immobilised ligand | 1 µM | 89% |
| C[C@H]1CCN(c2nccc(-c3cnn4ncccc34)n2)C1 | RET V804M | binding | 1 µM | 84% |
| c1cncc(-c2cccc(Nc3nccc(NC4CCCCC4)n3)c2)c1 | RET | binding, competition with immobilised ligand | 10 µM | 14% |
